According to paper PMC12461553 (RSC Advances, 2025):

Key:
MCF-7 cells [1] = assay: SRB cytotoxicity assay, MCF-7; assay type: cell-based, human
4T1 cells [2] = assay: SRB cytotoxicity assay, 4T1; assay type: cell-based, murine
How it was run: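 Single-dose screen: cells in DMEM/10% FBS at 37 °C, 5% CO2, seeded at 3000 per well, attached 24 h, then exposed to test compound at 25 μM final for 48 h. Fixed in cold 10% TCA, 1 h, 4 °C; stained 0.057% SRB, 30 min, dark, room temperature; rinsed with 1% acetic acid; dye solubilised in Tris base pH 10.5; absorbance 510 nm; percent cell death.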

MDA-MB-231 cells [3] = assay: SRB cytotoxicity assay, MDA-MB-231; assay type: cell-based, human
HEK-293 kidney cells = assay: SRB cytotoxicity assay, HEK-293 normal cells; assay type: cell-based; conditions: Homo sapiens, HEK293, read-out: IC50 value, HEK-293 kidney cells
How it was run: (§1)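 Dose–response SRB assay: cells at 3000 per well were attached 24 h, then treated 48 h with test compound at 0.39–25 μM. They were TCA-fixed and stained with 0.057% SRB. Bound dye was dissolved in Tris base pH 10.5 and read at 510 nm. IC50 was fitted by non-linear regression.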

BEAS-2B lung cells = assay: SRB cytotoxicity assay, BEAS-2B normal cells; assay type: cell-based; conditions: Homo sapiens, read-out: IC50 value, BEAS-2B lung cells
How it was run: as §1

MCF-7 cells [4] = assay: Cell cycle analysis; assay type: cell-based, human; conditions: MCF-7, 6 μM
How it was run: (§2)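 Cells were seeded at 1 × 10^5 per well and attached 24 h, then exposed to test compound for 24 h. Doxorubicin (0.5 μM) and untreated controls were run alongside. Cells were harvested, washed with PBS and stained with PI/RNase solution for DNA content. Flow cytometry gave G1, S and G2/M fractions from fluorescence intensity using predefined gates.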

4T1 cells [5] = assay: Cell cycle analysis; assay type: cell-based, murine; conditions: 4T1, 6 μM
How it was run: as §2

MDA-MB-231 cells [6] = assay: Cell cycle analysis; assay type: cell-based, human; conditions: MDA-MB-231, 4 μM
How it was run: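 Cells were treated with test compound at 0.5, 1, 2 and 4 μM beside untreated controls. They were stained with propidium iodide and analysed by flow cytometry to give the percentages of cells in G1, S and G2/M phases.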

MCF-7 cells [7] = assay: Annexin V-FITC/PI apoptosis assay, MCF-7; assay type: cell-based, human
How it was run: (§3)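 Cells were seeded at 1 × 10^5 per well and allowed to adhere 24 h, then treated 24 h with test compound (2, 4, 6 μM) alongside untreated controls. They were harvested, washed in PBS and stained with annexin V-FITC plus PI in binding buffer, 20 min, dark, room temperature. Flow cytometry gave percentages of viable, early apoptotic, late apoptotic and necrotic cells.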

4T1 cells [8] = assay: Annexin V-FITC/PI apoptosis assay, 4T1; assay type: cell-based, murine
How it was run: as §3

[9] = system: BCL-2 and Survivin expression in MDA-MB-231 cells; assay: Gene expression analysis by RT-qPCR; assay type: cell-based, human
How it was run: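 Cells were treated 48 h with varying test compound concentrations, then total RNA was extracted and checked spectrophotometrically. 2 μg RNA was reverse-transcribed to cDNA. BCL2 and Survivin transcripts were measured by RT-qPCR and quantified by the 2−ΔΔCt method against β2-microglobulin as reference gene.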

MDA-MB-231 cells [10] = assay: 3D spheroid; assay type: cell-based, human; conditions: 8 days
How it was run: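 Single-cell suspensions in 1.5% methylcellulose/DMEM with 20% FBS were seeded at 1 × 10^5 cells per well over a 1% agarose–DMEM base for non-adherent growth. Cells were treated with test compound (0.5, 1, 2 μM) or doxorubicin and incubated 8 days. Spheres (≥20 cells) were imaged by fluorescence microscopy and counted per microscopic field.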

Structure (SMILES): Cc1ccc(C(=O)c2c(-c3ccccc3)n(Cc3ccccc3)c(=O)c3c2c2ccccc2n3C)cc1 [9c, 2-Benzyl-9-methyl-4-(4-methylbenzoyl)-3-phenyl-2,9-dihydro-1H-pyrido[3,4-b]indol-1-one]
- cytotoxicity at 25 µM (MCF-7 cells [1]; Homo sapiens, MCF7, 48 h, read-out: Average cell death (%) MCF-7): 75.14 ± 0.02%
- IC50 (MCF-7 cells [1]; Homo sapiens, MCF7, 48 h, read-out: IC50 value, MCF-7): 4.34 ± 0.31 µM
- Average cell death (%) MCF-7 (MCF-7 cells [1]; at 25 μM, 48 h, SRB assay): 75.14 ±4.02%
- cytotoxicity at 25 µM (4T1 cells [2]; Mus musculus, 4T1, 48 h, read-out: Average cell death (%) 4T1): 72.34 ± 0.04%
- IC50 (4T1 cells [2]; Mus musculus, 4T1, 48 h, read-out: IC50 value, 4T1): 3.71 ± 0.39 µM
- Average cell death (%) 4T1 (4T1 cells [2]; at 25 μM, 48 h, SRB assay): 72.34 ±4.04%
- cytotoxicity at 25 µM (MDA-MB-231 cells [3]; Homo sapiens, MDA-MB-231, 48 h, read-out: Average cell death (%) MDA-MB-231): 94.7 ± 1.1%
- IC50 (MDA-MB-231 cells [3]; Homo sapiens, MDA-MB-231, 48 h, read-out: IC50 value, MDA-MB-231): 0.77 ± 0.03 µM
- Selectivity for MDA-MB-231 breast cancer cells (MDA-MB-231 cells [3]; MDA-MB-231 over normal HEK-293 kidney and BEAS-2B lung cells): ~10 fold
- IC50 (HEK-293 kidney cells): 7.96 ± 0.04 µM
- IC50 (BEAS-2B lung cells): 7.18 ± 0.32 µM
- G1 phase population (MCF-7 cells [4]): 85.6%
- G1 phase population (4T1 cells [5]): 50.1%
- G2/M population (4T1 cells [5]): 41.1%
- G1 phase population (MDA-MB-231 cells [6]): 46.9%
- G2/M population (MDA-MB-231 cells [6]): 41.9%
- Early apoptosis (MCF-7 cells [7]; MCF-7, 2 μM): 7.2%
- Total apoptotic population (early + late) (MCF-7 cells [7]; MCF-7, 2 μM): 11.3%
- Early apoptosis (MCF-7 cells [7]; MCF-7, 4 μM): 8.05%
- Total apoptotic population (early + late) (MCF-7 cells [7]; MCF-7, 4 μM): 14.1%
- Early apoptosis (MCF-7 cells [7]; MCF-7, 6 μM): 9.9%
- Total apoptotic population (early + late) (MCF-7 cells [7]; MCF-7, 6 μM): 16.5%
- Early apoptosis (4T1 cells [8]; 4T1, 2 μM): 13.5%
- Total apoptosis (4T1 cells [8]; 4T1, 2 μM): 16.5%
- Early apoptosis (4T1 cells [8]; 4T1, 4 μM): 19.2%
- Total apoptosis (4T1 cells [8]; 4T1, 4 μM): 23.5%
- Early apoptosis (4T1 cells [8]; 4T1, 6 μM): 22%
- Total apoptosis (4T1 cells [8]; 4T1, 6 μM): 27.2%
- Expression of BCL-2 [9]: significantly downregulated
- Expression of Survivin [9]: significantly downregulated
- Number of spheres (MDA-MB-231 cells [10]; MDA-MB-231, 0.5, 1, and 2 μM): reduced the number of spheres in a dose-dependent manner
- Sphere formation (MDA-MB-231 cells [10]; MDA-MB-231, methylcellulose): completely abrogated sphere formation
